Measurements: ChEMBL document CHEMBL1140132, “Virtual screening, identification, and biochemical characterization of novel inhibitors of the reverse transcriptase of human immunodeficiency virus type-1” (J Med Chem, 2008)
Calls of active or inactive are those of the source. The calls are words filed in the database; no cut-off is given here.

Experiments:
[1] = tested on: Escherichia coli; test: Inhibition of DNA dependent DNA polymerase activity of Escherichia coli DNA polymerase 1 Klenow fragment assessed as residual enzyme activity at 50 ug/ml relative to control
[2] = Selectivity index, ratio of inhibition of DNA dependent DNA polymerase activity of Escherichia coli DNA polymerase 1 Klenow fragment to inhibition of DNA dependent DNA polymerase activity of HIV1 BH10 recombinant reverse transcriptase p66/p51
Method in brief: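 Ratio of residual Klenow fragment DNA-dependent DNA polymerase activity to residual HIV-1 RT activity. Both enzymes were assayed side by side under identical conditions: activated herring sperm DNA at 20 µg/mL, all four dNTPs, 37 °C, 1% DMSO, compound at 50 µg/mL.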

[3] = tested on: Human immunodeficiency virus 2; test: Inhibition of RNA dependent DNA polymerase activity of HIV2 recombinant reverse transcriptase at 140 uM
[4] = tested on: Human immunodeficiency virus 1; test: Antiviral activity against HIV1 infected in human 721.221 B lymphocytes assessed as inhibition of pseudovirus infection; conditions: Human immunodeficiency virus 1, 721.221
[5] = target: Human immunodeficiency virus type 1 reverse transcriptase (Human immunodeficiency virus 1, UniProt Q72547, Y181C); test: Inhibition of RNA dependent DNA polymerase activity of HIV1 reverse transcriptase Y181C mutant expressed in Escherichia coli BL21
[6] = target: T1, Human immunodeficiency virus type 1 reverse transcriptase (Human immunodeficiency virus 1, UniProt Q72547); test: Inhibition of RNA dependent DNA polymerase activity of HIV1 BH10 recombinant reverse transcriptase p66/p51 assessed as residual enzyme activity
Method in brief: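 Recombinant RT RNA-dependent DNA polymerase activity measured as [3H]dTTP incorporation into poly(rA)n·oligo(dT)12-18 at 37 °C in 1% DMSO. Inhibitor was mixed into buffer before RT was added. Compound present at 50 µg/mL final.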

[7] = target: Human immunodeficiency virus type 1 reverse transcriptase (Human immunodeficiency virus 1) (UniProt Q72547); test: Inhibition of HIV1 BH10 recombinant reverse transcriptase p66/p51 RNase H activity assessed as residual enzyme activity
Method in brief: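 FRET RNase H assay: RT at 6 nM with 1 mM DTT, incubated with a fluorescein-RNA/DNA-dabcyl hybrid substrate ± inhibitor for 30 min at 37 °C. Hydrolysis is read as emitted fluorescence, in triplicate. Residual activity is relative to the inhibitor-free control.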

[8] = Selectivity index, ratio of CC50 for human 721.221 cells to IC50 for HIV1 pseudovirus infection; assay type: functional
Method in brief: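 CC50 in 721.221 cells from a 72 h XTT viability assay, divided by IC50 against infection by VSV-G-pseudotyped HIV-1 GFP reporter virus. For the infection assay, cells were infected with 5.6 µg/mL Polybrene and 1% DMSO in RPMI, then fixed at 48–72 h and analysed by flow cytometry. IC50 came from a four-parameter logistic fit.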

[9] = tested on: Human immunodeficiency virus type 1 reverse transcriptase (Human immunodeficiency virus 1), Q72547 [L100I,K103N]; test: Inhibition of DNA dependent DNA polymerase activity of HIV1 reverse transcriptase L100I/K103N mutant expressed in Escherichia coli DH5alpha
Method in brief: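 DDDP assay on activated herring sperm DNA (20 µg/mL final) with all four dNTPs, at 37 °C with 1% DMSO. Inhibitor in DMSO is premixed into the buffer before RT is added. Read-out is dNTP incorporation. Dose-response is fitted to a four-parameter logistic for IC50. Values are means of three independent experiments.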

[10] = target: T1, Human immunodeficiency virus type 1 reverse transcriptase; test: Inhibition of DNA dependent DNA polymerase activity of HIV1 BH10 recombinant reverse transcriptase p66/p51 assessed as residual enzyme activity
Method in brief: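 Recombinant RT DNA-dependent DNA polymerase assay at 37 °C in 1% DMSO, with the inhibitor premixed into buffer before RT was added. Template was activated herring sperm DNA, 20 µg/mL final, with all four dNTPs. Compound present at 50 µg/mL final.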

[11] = target: Human immunodeficiency virus type 1 reverse transcriptase (Human immunodeficiency virus 1) (UniProt Q72547); test: Inhibition of RNA dependent DNA polymerase activity of HIV1 BH10 recombinant reverse transcriptase p66/p51 assessed as residual enzyme activity at 616 nM using variable enzyme levels by steady state kinetic assay relative to control
[12] = target: T1, Human immunodeficiency virus type 1 reverse transcriptase; test: Inhibition of RNA dependent DNA polymerase activity of HIV1 BH10 recombinant reverse transcriptase p66/p51 assessed as residual enzyme activity at 616 nM using dTTP substrate by steady state kinetic assay
[13] = Cytotoxicity against human 721.221 cells after 72 hrs by XTT assay; assay type: cell-based
Method in brief: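 721.221 B lymphocytes incubated 72 h at 37 °C with a range of inhibitor concentrations, each concentration in triplicate. Viability read by XTT absorbance at 450 nm, with 620 nm reference. CC50 is the concentration reducing viability by 50% versus the inhibitor-free control.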

[14] = target: T1, Human immunodeficiency virus type 1 reverse transcriptase; test: Inhibition of RNA dependent DNA polymerase activity of HIV1 BH10 recombinant reverse transcriptase p66/p51 assessed as residual enzyme activity at 616 nM using rA.dT substrate by steady state kinetic assay
[15] = tested on: Human immunodeficiency virus 1; test: Antiviral activity against HIV1 infected in human 293T cells; assay type: functional, organism-based; conditions: Human immunodeficiency virus 1, HEK-293T
[16] = tested on: Human immunodeficiency virus 1; test: Antiviral activity against HIV1 infected in 8186 T cells; assay type: functional, organism-based; conditions: Human immunodeficiency virus 1, T-cell
[17] = tested on: Human immunodeficiency virus 1; test: Antiviral activity against HIV1 infected in human CEM cells; assay type: functional, organism-based; conditions: Human immunodeficiency virus 1, CCRF-CEM
[18] = tested on: Human immunodeficiency virus 1; test: Antiviral activity against HIV1 infected in human 293T cells assessed as inhibition of pseudovirus infection; assay type: functional, organism-based; conditions: Human immunodeficiency virus 1, HEK-293T
[19] = tested on: Human immunodeficiency virus 2; test: Inhibition of DNA dependent DNA polymerase activity of HIV2 recombinant reverse transcriptase at 140 uM

| Structure (SMILES) | Activity [1] | Ratio [2] | IC50 [4] | also measured |
| --- | --- | --- | --- | --- |
| CCCOCCCNC(=S)Nc1cccc(C(=O)OCC)c1 | 56.6% | 1.2 | – | – |
| CCCOCCCNC(=S)Nc1ccc(N(C)C)cc1 | 11.1% | 0.2 | – | – |
| O=S(=O)(Nc1n[nH]cc1Br)c1cccc2nsnc12 | – | – | 370 nM | inhibition [3]: 50%; IC50 [5]: 20000 nM; IC50 [6]: 2800 nM; Activity [7]: inactive; Ratio CC50/IC50 [8]: >446; Activity [9]: Active; IC50 [10]: 3300 nM |
| CCCOCCCNC(=S)Nc1cccc(Cl)c1C | 10.8% | 0.4 | – | – |
| COc1cccc(CCNC(=S)Nc2ccc(Br)c(C)c2)c1OC | – | – | 7700 nM | – |
| CC(C)(C)CNC(=O)Nc1cc(C(F)(F)F)cc(C(F)(F)F)c1 | – | – | > 20000 nM | – |
| Cc1ccc(NC(=S)N2CCc3c([nH]c4ccccc34)C2)c(Cl)c1 | – | – | > 20000 nM | – |
| COc1ccccc1NC(=S)NCc1ccco1 | – | – | > 20000 nM | – |
| CCCOCCCNC(=S)Nc1cc(C)c(C)cc1C | 64.4% | 2.9 | – | – |
| CCCOCCCNC(=S)Nc1cc(C)ccc1Cl | 76.5% | 4.4 | 670 nM | – |
| CCCOCCCNC(=S)Nc1cc(Cl)ccc1OC | 50.8% | 3.2 | 320 nM | – |
| CCCOCCCNC(=S)Nc1ccc(Br)c(C)c1 | 14.4% | 0.6 | – | – |
| CCCOCCCNC(=S)Nc1ccc(C(=O)OC)cc1 | 2.6% | 0.2 | – | – |
| CCCCc1ccc(NC(=S)NCCCOCCC)c(C)c1 | 4.5% | 0.2 | – | – |
| CCCOCCCNC(=S)Nc1cc(F)ccc1F | 47.5% | 0.6 | – | – |
| S=C(NCc1ccco1)Nc1ccc(Cl)cc1 | – | – | > 20000 nM | – |
| CCCOCCCNC(=S)Nc1ccc(Br)cc1 | 48.4% | 1.7 | – | – |
| CCCOCCCNC(=S)Nc1cc(C)ccc1OC | 71.7% | 4.3 | 890 nM | – |
| C[C@H](NC(=S)Nc1ccc(Cl)cc1)c1ccccc1 | – | – | 4000 nM | – |
| CCCOCCCNC(=S)Nc1cccc(C#N)c1 | 75.2% | 1.1 | – | – |
| CCCOCCCNC(=S)Nc1cc(OC)ccc1OC | – | – | 3000 nM | – |

| Structure (SMILES) | Activity [1] | Ratio [2] | IC50 [4] | also measured |
| --- | --- | --- | --- | --- |
| CCCCc1ccc(NC(=S)NCCCOCCC)cc1 | 74.2% | 2.4 | – | – |
| CCCOCCCNC(=S)Nc1ccc(Cl)cc1Cl | 13.2% | 0.2 | – | – |
| S=C(NCc1ccco1)N1CCO[C@H](COc2cncc(Cl)c2)C1 | – | – | > 20000 nM | – |
| COc1ccc(CCn2cc(NC(=O)CCc3ccoc3)cn2)cc1OC | – | – | > 20000 nM | – |
| CCOC(=O)CCN(Cc1ccco1)C(=S)Nc1cccc(OC)c1 | – | – | > 20000 nM | – |
| CCCOCCCNC(=S)Nc1ccc(Br)c(Cl)c1 | 1% | 0.2 | – | – |
| CCCOCCCNC(=S)Nc1ccc(Cl)c(C(F)(F)F)c1 | 2.2% | 0.5 | – | – |
| Cc1ccc(CCN2C(=O)CS[C@@H]2c2ccc(C)o2)cc1 | – | – | > 20000 nM | – |
| CCCOCCCNC(=S)Nc1ccccc1Cl | 59.3% | 1.2 | – | – |
| CCCOCCCNC(=S)Nc1ccc(Cl)cc1C | 47.5% | – | 2600 nM | – |
| S=C(NCc1ccco1)NC1CCCCC1 | – | – | > 20000 nM | – |
| CCCOCCCNC(=S)Nc1cc(OC)c(Cl)cc1OC | 62.2% | 7.4 | 170 nM | inhibition [3]: 50%; IC50 [5]: 70000 nM; Activity [11]: 59%; IC50 [6]: 510 nM; Activity [7]: inactive; Ki [12]: 1100 nM; Ratio CC50/IC50 [8]: 345; CC50 at 72 h [13]: 58000 nM; Ki [14]: 1800 nM; Activity [9]: Active; IC50 [10]: 940 nM |
| C=CCOc1nc(OCC=C)nc(OC[C@@H]2CN(C(=S)NCc3ccco3)CCO2)n1 | – | – | > 20000 nM | – |
| Cc1ccnc2c1NC(=O)c1cccnc1N2C1CC1 [NEVIRAPINE] | 47.5% | – | – | IC50 [15]: 50 nM; IC50 [16]: 40 nM; Activity [7]: inactive; IC50 [17]: 24 nM; IC50 [18]: 14 nM; Activity [9]: Active; Activity [19]: inactive |
| CCCOCCCNC(=S)Nc1ccccc1OCC | 87.1% | 5.4 | 430 nM | – |
| CCCOCCCNC(=S)Nc1ccc(F)cc1Br | 47.6% | 1.2 | – | – |
| CCOC(=O)CCCNC(=S)Nc1ccc(Cl)c(C(F)(F)F)c1 | – | – | 1600 nM | – |
| Cc1cc(NC(=S)NCCC2=CCCCC2)ccc1Br | – | – | 230 nM | – |
| CCCOCCCNC(=S)Nc1cccc(OC)c1 | 98.7% | 3.2 | – | – |
| CCCOCCCNC(=S)Nc1ccc(C(C)(C)C)cc1 | 13.8% | 0.4 | – | – |
